Measurements reported in ChEMBL document CHEMBL1250476, “Synthesis and antifungal evaluation of novel triazole derivatives as inhibitors of cytochrome P450 14alpha-demethylase” (2010).
≈ marks a conversion by molar mass, not a printed value.

Key:
Type in all cases: functional
Trichophyton rubrum = assay: Antifungal activity against Trichophyton rubrum by micro-broth dilution method
How it was run: (§1)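 MIC80 by broth microdilution in 96-well format following NCCLS. Compounds were dissolved in DMSO, serially diluted in growth medium, inoculated and incubated at 35 °C. The endpoint was the first well with about 80% growth reduction versus the drug-free well. Values are means of three replicate tests.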

Candida albicans [1] = assay: Antifungal activity against Candida albicans Y0109 after 24 hrs by micro-broth dilution method; conditions: Y0109, 24 h
How it was run: (§2)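 Broth microdilution per NCCLS on Candida albicans. Compounds were dissolved in DMSO, serially diluted in growth medium, inoculated and incubated at 35 °C. Growth was read at 24 h, and MIC80 was taken as the first well with about 80% growth reduction relative to the drug-free control. Values are the mean of three replicates.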

Aspergillus fumigatus = assay: Antifungal activity against Aspergillus fumigatus by micro-broth dilution method; how it was run: as §1
Candida parapsilosis = assay: Antifungal activity against Candida parapsilosis by micro-broth dilution method; conditions: Lodderomyces parapsilosis; how it was run: as §1
Kluyveromyces marxianus = assay: Antifungal activity against Candida kefyr by micro-broth dilution method; how it was run: as §1
Cryptococcus neoformans = assay: Antifungal activity against Cryptococcus neoformans after 72 hrs by micro-broth dilution method
How it was run: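 Cryptococcus neoformans tested by NCCLS micro-broth dilution. Compounds were dissolved in DMSO, serially diluted in medium, inoculated and incubated at 35 °C. MIC80 was read at 72 h as the first well showing approximately 80% growth reduction compared with the drug-free well. Values are the mean of three replicate tests.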

Candida albicans [2] = assay: Antifungal activity against Candida albicans SC5314 after 24 hrs by micro-broth dilution method; conditions: SC5314, 24 h; how it was run: as §2
Candida tropicalis = assay: Antifungal activity against Candida tropicalis by micro-broth dilution method; how it was run: as §1

SMILES	MIC (Trichophyton rubrum) [µg/mL]	MIC (Candida albicans [1]) [µg/mL]	MIC (Aspergillus fumigatus) [µg/mL]	MIC (Candida parapsilosis) [µg/mL]	MIC (Kluyveromyces marxianus) [µg/mL]	MIC (Cryptococcus neoformans) [µg/mL]	MIC (Candida albicans [2]) [µg/mL]	MIC (Candida tropicalis) [µg/mL]
CCCCCCCCCCCCCCCCn1cc(CN(CC(O)(Cn2cncn2)c2ccc(F)cc2F)C(C)C)nn1 (stereo not drawn)	0.25 (≈ 0.415 µM)	0.0625 (≈ 0.104 µM)	> 64	0.5 (≈ 0.831 µM)	0.25 (≈ 0.415 µM)	2 (≈ 3.32 µM)	< 0.125	< 0.125
CC(C)N(Cc1cn(Cc2ccccc2[N+](=O)[O-])nn1)CC(O)(Cn1cncn1)c1ccc(F)cc1F (stereo not drawn)	1 (≈ 1.95 µM)	0.0625 (≈ 0.122 µM)	> 64	8 (≈ 15.6 µM)	0.0625 (≈ 0.122 µM)	32 (≈ 62.4 µM)	< 0.125	2 (≈ 3.9 µM)
CC(C)N(Cc1cn(Cc2cccc([N+](=O)[O-])c2)nn1)CC(O)(Cn1cncn1)c1ccc(F)cc1F (stereo not drawn)	1 (≈ 1.95 µM)	0.0625 (≈ 0.122 µM)	> 64	2 (≈ 3.9 µM)	0.25 (≈ 0.488 µM)	32 (≈ 62.4 µM)	< 0.125	4 (≈ 7.8 µM)
CC(C)N(Cc1cn(Cc2ccc([N+](=O)[O-])cc2)nn1)CC(O)(Cn1cncn1)c1ccc(F)cc1F (stereo not drawn)	2 (≈ 3.9 µM)	0.0039 (≈ 0.00761 µM)	> 64	4 (≈ 7.8 µM)	0.25 (≈ 0.488 µM)	16 (≈ 31.2 µM)	< 0.125	1 (≈ 1.95 µM)
CC(C)N(Cc1cn(Cc2ccccc2C#N)nn1)CC(O)(Cn1cncn1)c1ccc(F)cc1F (stereo not drawn)	2 (≈ 4.06 µM)	0.0156 (≈ 0.0317 µM)	> 64	8 (≈ 16.2 µM)	1 (≈ 2.03 µM)	64 (≈ 130 µM)	0.25 (≈ 0.508 µM)	1 (≈ 2.03 µM)
CC(C)N(Cc1cn(Cc2cccc(C#N)c2)nn1)CC(O)(Cn1cncn1)c1ccc(F)cc1F (stereo not drawn)	16 (≈ 32.5 µM)	0.0625 (≈ 0.127 µM)	> 64	16 (≈ 32.5 µM)	0.25 (≈ 0.508 µM)	64 (≈ 130 µM)	< 0.125	16 (≈ 32.5 µM)
CC(C)N(Cc1cn(Cc2ccc(C#N)cc2)nn1)CC(O)(Cn1cncn1)c1ccc(F)cc1F (stereo not drawn)	< 0.125	0.0156 (≈ 0.0317 µM)	> 64	0.5 (≈ 1.02 µM)	0.25 (≈ 0.508 µM)	16 (≈ 32.5 µM)	1 (≈ 2.03 µM)	< 0.125
CC(C)N(Cc1cn(Cc2ccccc2)nn1)CC(O)(Cn1cncn1)c1ccc(F)cc1F (stereo not drawn)	< 0.125	0.0039 (≈ 0.00834 µM)	64 (≈ 137 µM)	0.25 (≈ 0.535 µM)	0.0625 (≈ 0.134 µM)	8 (≈ 17.1 µM)	< 0.125	< 0.125
CC(C)N(Cc1cn(Cc2ccc(Cl)cc2Cl)nn1)CC(O)(Cn1cncn1)c1ccc(F)cc1F (stereo not drawn)	0.25 (≈ 0.466 µM)	0.0156 (≈ 0.0291 µM)	> 64	0.5 (≈ 0.932 µM)	0.25 (≈ 0.466 µM)	8 (≈ 14.9 µM)	4 (≈ 7.46 µM)	0.25 (≈ 0.466 µM)
CC(C)N(Cc1cn(Cc2c(Cl)cccc2Cl)nn1)CC(O)(Cn1cncn1)c1ccc(F)cc1F (stereo not drawn)	0.0156 (≈ 0.0291 µM)	< 0.125	> 64	0.0625 (≈ 0.117 µM)	0.0156 (≈ 0.0291 µM)	0.0625 (≈ 0.117 µM)	0.0039 (≈ 0.00727 µM)	0.0156 (≈ 0.0291 µM)
CC(C)N(Cc1cn(Cc2ccc(C(C)(C)C)cc2)nn1)CC(O)(Cn1cncn1)c1ccc(F)cc1F (stereo not drawn)	1 (≈ 1.91 µM)	0.25 (≈ 0.477 µM)	> 64	1 (≈ 1.91 µM)	0.25 (≈ 0.477 µM)	32 (≈ 61.1 µM)	< 0.125	2 (≈ 3.82 µM)
CC(C)N(Cc1cn(C2CCCCC2)nn1)CC(O)(Cn1cncn1)c1ccc(F)cc1F (stereo not drawn)	1 (≈ 2.18 µM)	0.0625 (≈ 0.136 µM)	> 64	2 (≈ 4.35 µM)	0.25 (≈ 0.544 µM)	16 (≈ 34.8 µM)	< 0.125	0.5 (≈ 1.09 µM)
OC(CN(Cc1cn(Cc2ccccc2F)nn1)C1CC1)(Cn1cncn1)c1ccc(F)cc1F (stereo not drawn)	0.25 (≈ 0.517 µM)	0.0625 (≈ 0.129 µM)	> 64	1 (≈ 2.07 µM)	0.0156 (≈ 0.0323 µM)	8 (≈ 16.5 µM)	0.5 (≈ 1.03 µM)	0.5 (≈ 1.03 µM)
OC(CN(Cc1cn(Cc2cccc(F)c2)nn1)C1CC1)(Cn1cncn1)c1ccc(F)cc1F (stereo not drawn)	< 0.125	0.0625 (≈ 0.129 µM)	64 (≈ 132 µM)	< 0.125	0.0156 (≈ 0.0323 µM)	> 64	< 0.125	< 0.125
OC(CN(Cc1cn(Cc2ccc(F)cc2)nn1)C1CC1)(Cn1cncn1)c1ccc(F)cc1F (stereo not drawn)	2 (≈ 4.14 µM)	0.25 (≈ 0.517 µM)	> 64	4 (≈ 8.27 µM)	0.0625 (≈ 0.129 µM)	16 (≈ 33.1 µM)	1 (≈ 2.07 µM)	1 (≈ 2.07 µM)
OC(CN(Cc1cn(Cc2ccccc2Cl)nn1)C1CC1)(Cn1cncn1)c1ccc(F)cc1F (stereo not drawn)	< 0.125	0.0625 (≈ 0.125 µM)	> 64	0.25 (≈ 0.5 µM)	0.0156 (≈ 0.0312 µM)	4 (≈ 8 µM)	< 0.125	< 0.125
CC(C)N(Cc1cn(Cc2ccccc2F)nn1)CC(O)(Cn1cncn1)c1ccc(F)cc1F (stereo not drawn)	< 0.125	0.0156 (≈ 0.0321 µM)	> 64	0.25 (≈ 0.515 µM)	0.0625 (≈ 0.129 µM)	2 (≈ 4.12 µM)	< 0.125	< 0.125
CC(C)N(Cc1cn(Cc2cccc(F)c2)nn1)CC(O)(Cn1cncn1)c1ccc(F)cc1F (stereo not drawn)	< 0.125	0.0156 (≈ 0.0321 µM)	> 64	0.25 (≈ 0.515 µM)	0.0625 (≈ 0.129 µM)	4 (≈ 8.24 µM)	< 0.125	< 0.125
CC(C)N(Cc1cn(Cc2ccc(F)cc2)nn1)CC(O)(Cn1cncn1)c1ccc(F)cc1F (stereo not drawn)	2 (≈ 4.12 µM)	0.25 (≈ 0.515 µM)	> 64	4 (≈ 8.24 µM)	0.25 (≈ 0.515 µM)	8 (≈ 16.5 µM)	0.25 (≈ 0.515 µM)	1 (≈ 2.06 µM)
CC(C)N(Cc1cn(Cc2ccccc2Cl)nn1)CC(O)(Cn1cncn1)c1ccc(F)cc1F (stereo not drawn)	< 0.125	0.0039 (≈ 0.00777 µM)	> 64	2 (≈ 3.98 µM)	0.25 (≈ 0.498 µM)	16 (≈ 31.9 µM)	< 0.125	1 (≈ 1.99 µM)
CC(C)N(Cc1cn(Cc2cccc(Cl)c2)nn1)CC(O)(Cn1cncn1)c1ccc(F)cc1F (stereo not drawn)	2 (≈ 3.98 µM)	0.0156 (≈ 0.0311 µM)	> 64	4 (≈ 7.97 µM)	0.25 (≈ 0.498 µM)	32 (≈ 63.7 µM)	< 0.125	2 (≈ 3.98 µM)
CC(C)N(Cc1cn(Cc2ccc(Cl)cc2)nn1)CC(O)(Cn1cncn1)c1ccc(F)cc1F (stereo not drawn)	0.5 (≈ 0.996 µM)	0.0625 (≈ 0.125 µM)	> 64	2 (≈ 3.98 µM)	0.25 (≈ 0.498 µM)	4 (≈ 7.97 µM)	< 0.125	0.5 (≈ 0.996 µM)
CC(C)N(Cc1cn(Cc2ccccc2Br)nn1)CC(O)(Cn1cncn1)c1ccc(F)cc1F (stereo not drawn)	< 0.125	0.0156 (≈ 0.0285 µM)	16 (≈ 29.3 µM)	< 0.125	0.0156 (≈ 0.0285 µM)	1 (≈ 1.83 µM)	< 0.125	< 0.125
CC(C)N(Cc1cn(Cc2cccc(Br)c2)nn1)CC(O)(Cn1cncn1)c1ccc(F)cc1F (stereo not drawn)	0.0625 (≈ 0.114 µM)	1 (≈ 1.83 µM)	> 64	0.0156 (≈ 0.0285 µM)	0.0039 (≈ 0.00714 µM)	1 (≈ 1.83 µM)	0.25 (≈ 0.458 µM)	0.25 (≈ 0.458 µM)
CC(C)N(Cc1cn(Cc2ccc(Br)cc2)nn1)CC(O)(Cn1cncn1)c1ccc(F)cc1F (stereo not drawn)	1 (≈ 1.83 µM)	0.0625 (≈ 0.114 µM)	> 64	4 (≈ 7.32 µM)	0.25 (≈ 0.458 µM)	8 (≈ 14.6 µM)	< 0.125	1 (≈ 1.83 µM)
Cc1ccc(Cn2cc(CN(CC(O)(Cn3cncn3)c3ccc(F)cc3F)C(C)C)nn2)cc1 (stereo not drawn)	0.25 (≈ 0.519 µM)	0.0625 (≈ 0.13 µM)	> 64	2 (≈ 4.15 µM)	1 (≈ 2.08 µM)	8 (≈ 16.6 µM)	1 (≈ 2.08 µM)	0.25 (≈ 0.519 µM)
